Measurements reported in ChEMBL document CHEMBL4049421, “Design, Synthesis, and Pharmacological Characterization of N-(4-(2 (6,7-Dimethoxy-3,4-dihydroisoquinolin-2(1H)yl)ethyl)phenyl)quinazolin-4-amine Derivatives: Novel Inhibitors Reversing P-Glycoprotein-Mediated Multidrug Resistance” (J Med Chem, 2017).
The source made the active and inactive calls. No cut-off for these calls is given here.

Tests used:
Rattus norvegicus [1] = test: Effect on half life of doxorubicin in Sprague-Dawley rat at 5 mg/kg, iv co-administered with doxorubicin measured after 8 hrs by LC-MS/MS analysis; type: ADME, organism-based; details: in vivo
Procedure, shortened: (§1)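 Male SD rats received DOX 10 mg/kg i.v. alone or with modulator 5 mg/kg i.v. Orbital blood was taken at 5 min to 8 h. Plasma DOX was measured by LC-MS/MS with DNR (0.5 μg/mL) as internal standard. Mean ± SD, n = 3.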

[2] = Plasma clearance in Sprague-Dawley rat at 10 mg/kg, po measured after 24 hrs by LC-MS/MS analysis; type: ADME, organism-based
Procedure, shortened: (§2)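 Male Sprague-Dawley rats, n = 3 per group, given drug in Tween-80/ethanol/saline (5:10:85, v/v) at 10 mg/kg p.o. or 5 mg/kg i.v. Retro-orbital blood was taken at 5 min to 24 h, and plasma separated at 900g. Samples were spiked with internal standard, methanol-precipitated and quantified by LC-MS/MS. F = (AUCpo/AUCiv)×(dose iv/dose po)×100%.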

[3] = Oral bioavailability in Sprague-Dawley rat plasma at 10 mg/kg measured after 24 hrs by LC-MS/MS analysis; type: ADME, organism-based; procedure, shortened: as §2
[4] = Selectivity index, ratio of IC50 for HUVEC to EC50 for inhibition of P-gp in human K562/A02 cells assessed as potentiation of doxorubicin-induced cytotoxicity
Procedure, shortened: (§3)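 Reversal EC50 is the modulator concentration that halves the DOX IC50 in K562/A02 cells, from % DOX IC50 plotted against log modulator concentration. The index divides the MTT IC50 in K562, K562/A02 or HUVEC cells by this EC50.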

Homo sapiens [5] = organism: Homo sapiens; test: Inhibition of P-gp in human K562/A02 cells assessed as potentiation of doxorubicin-induced cytotoxicity at 1.0 uM preincubated for 24 hrs followed by doxorubicin addition measured after 48 hrs by MTT assay; type: cell-based
Procedure, shortened: (§4)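 K562/A02 cells (1×10^4 cells per well) were preincubated 24 h with modulator (1.0 μM or 5.0 μM) or PBS. Cells were washed 0 or 3 times with medium and held for 0, 6, 12 or 24 h. A DOX concentration series was then added for 48 h, and viability was read by MTT. Triplicate determinations.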

Rattus norvegicus [6] = test: AUC(0 to infinity) in Sprague-Dawley rat plasma at 10 mg/kg, po measured after 24 hrs by LC-MS/MS analysis; type: ADME, organism-based; design: dose 10 mg/kg, route oral, time infinity; details: in vivo; procedure, shortened: as §2
Homo sapiens [7] = organism: Homo sapiens; test: Inhibition of ATPase activity in human P-gp membrane fraction at 0.5 uM in presence of ATP after 1 hr by luciferase […]; type: cell membranes
Procedure, shortened: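 Human P-gp membrane fraction (~25 μg) was incubated with compound at 0.5, 5.0 or 50.0 μM in 0.5% DMSO, with a 100 μM sodium vanadate reference. Reaction was started with 5.0 mM MgATP, 1 h at 37 °C. Remaining ATP was read by luciferase luminescence after 20 min at room temperature, relative to vanadate. n = 3.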

Homo sapiens [8] = organism: Homo sapiens; test: Inhibition of P-gp in human K562/A02 cells assessed as potentiation of daunorubicin-induced cytotoxicity at 1.0 uM after 48 hrs by MTT assay; type: cell-based
Procedure, shortened: (§5)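 K562/A02 cells were exposed for 48 h to DNR, PTX, VLB or CTX at 0, 0.313–20 μM, with or without modulator at 1.0 μM. Viability was measured by MTT at 490 nm, mean ± SD of three independent tests.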

[9] = Selective index, ratio of IC50 for human K562/A02 cells to EC50 for inhibition of P-gp in human K562/A02 cells assessed as potentiation of doxorubicin-induced cytotoxicity; procedure, shortened: as §3
Homo sapiens [10] = organism: Homo sapiens; test: Inhibition of P-gp in human K562/A02 cells assessed as potentiation of doxorubicin-induced cytotoxicity by measuring fold reduction in doxorubicin IC50 at 1.0 uM after 48 hrs by MTT assay relative to doxorubicin alone; type: cell-based
Procedure, shortened: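 K562/A02 cells (1×10^4 cells per well) were exposed to a DOX concentration series, alone or with modulator at 1.0 μM, for 48 h. Viability was read by MTT at 490 nm. Reversal fold = DOX IC50 without inhibitor / DOX IC50 with inhibitor, mean ± SD of three tests.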

K562/A02 [11] = test: Cytotoxicity against human K562/A02 cells assessed as suppression of cell viability after 48 hrs by MTT assay; type: cell-based; details: K562/A02, 48 h
Procedure, shortened: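 MTT assay on HUVEC, K562 or K562/A02 cells seeded at 1×10^4 cells per well, using serial compound concentrations. Formazan was dissolved in DMSO and read at 490 nm. IC50 was obtained from log dose–response curves, mean ± SD of three independent tests.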

[12] = Cmax in Sprague-Dawley rat at 10 mg/kg, po measured after 24 hrs by LC-MS/MS analysis; type: ADME, organism-based; design: dose 10 mg/kg, route oral; details: in vivo; procedure, shortened: as §2
Homo sapiens [13] = organism: Homo sapiens; test: Inhibition of P-gp mediated efflux in human K562/A02 cells assessed as intracellular Rh123 accumulation at 1.0 uM measure up to 90 mins by flow cytometric analysis; type: cell-based
Procedure, shortened: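 K562/A02 cells were loaded with 5 μM Rh123 for 90 min at 37 °C and washed three times. They were then incubated with or without modulator at 37 °C for 5, 10, 25, 30, 60 and 90 min. Retained Rh123 MFI per 10000 cells was measured by flow cytometry. 0.1% DMSO negative control, n = 3.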

K562/A02 [14] = test: Potentiation of cyclophosphamide-induced cytotoxicity against human K562/A02 cells at 1.0 uM after 48 hrs by MTT assay; type: functional, cell-based; procedure, shortened: as §5
Rattus norvegicus [15] = test: AUC(0 to infinity) in Sprague-Dawley rat plasma at 5 mg/kg, iv measured after 24 hrs by LC-MS/MS analysis; type: ADME, organism-based; design: dose 5 mg/kg, time infinity, route intravenous; details: in vivo; procedure, shortened: as §2
[16] = Cmax in Sprague-Dawley rat at 5 mg/kg, iv measured after 24 hrs by LC-MS/MS analysis; type: ADME, organism-based; design: dose 5 mg/kg, route intravenous; details: in vivo; procedure, shortened: as §2
Homo sapiens [17] = organism: Homo sapiens; test: Inhibition of P-gp in human K562/A02 cells assessed as potentiation of doxorubicin-induced cytotoxicity at 1 uM preincubated for 24 hrs followed by compound washout for 24 hrs and subsequent doxorubicin addition measured after 48 hrs by MTT assay; type: cell-based; procedure, shortened: as §4
[18] = Selective index, ratio of IC50 for human K562 cells to EC50 for inhibition of P-gp in human K562/A02 cells assessed as potentiation of doxorubicin-induced cytotoxicity; procedure, shortened: as §3
Rattus norvegicus [19] = test: Effect on plasma clearance of doxorubicin in Sprague-Dawley rat at 5 mg/kg, iv co-administered with doxorubicin measured after 8 hrs by LC-MS/MS analysis; type: ADME, organism-based; details: in vivo; procedure, shortened: as §1
K562/A02 [20] = test: Effect on ABCB1 expression in human K562/A02 cells at 0.1 uM to 2.0 uM after 72 hrs by Western blot analysis; type: functional, cell-based
Procedure, shortened: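 K562/A02 cells were treated 72 h with compound at 0.1, 0.5 or 2.0 μM and lysed in RIPA/PMSF. Lysate (100 μg) was run on gradient SDS-PAGE and probed with anti-ABCB1, with β-tubulin loading control and ECL detection. Expression is given as the ABCB1/β-tubulin band-intensity ratio.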

[21] = Cytotoxicity against human K562/A02 cells assessed as cell viability at 1.0 uM after 48 hrs by MTT assay (reference value: >99%); type: cell-based; details: read-out: Activity
[22] = Elimination half life in Sprague-Dawley rat plasma at 5 mg/kg, iv by LC-MS/MS analysis; type: ADME, organism-based; details: read-out: beta t1/2 (converted); procedure, shortened: as §2

CL/F [2]: 49.9 mL/min/kg
bioavailability [3]: 95.3%
AUC (Rattus norvegicus [6]): 3340 ng·h/mL
inhibition (Homo sapiens [7]): Active
Cmax [12]: 761 ng/mL
AUC (Rattus norvegicus [15]): 1750 ng·h/mL
Cmax [16]: 570 ng/mL
half-life [22]: 5.9 h
Compound: COc1cc2c(cc1OC)CN(CCc1ccc(Nc3nc(-c4ccncc4)nc4ccccc34)cc1)CC2
Activity (Rattus norvegicus [1]): Non-Toxic
Ratio IC50/EC50 [4]: 1270
inhibition (Homo sapiens [5]): Active
inhibition (Homo sapiens [8]): Active
Ratio IC50/EC50 [9]: 241.6
fold change (FC) (Homo sapiens [10]): 30.9
IC50 (K562/A02 [11]): 12.8 µM
inhibition (Homo sapiens [13]): Active
Activity (K562/A02 [14]): inactive
inhibition (Homo sapiens [17]): Active
Ratio IC50/EC50 [18]: 75.6
Activity (Rattus norvegicus [19]): Non-Toxic
Activity (K562/A02 [20]): inactive
viability at 48 h, 1 µM [21]: > 99%
